UCH37 DUB inh – inhibitors of human UCH37 deubiquitinase, primary screen, biochemical, Ub-AMC cleavage, fluorescence. AID 588478, 2011. Ubiquitin carboxyl-terminal hydrolase isozyme L5 (Homo sapiens), Q9Y5K5. hit rate 0.33% among 330,000. purified proteasome/UCH37. inhibition, % (concentration not given with the values);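 active means mean inhibition over replicate wells above about 20%, limit read from the data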;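 further: 0% = compound-free wells with enzyme and 100% = wells lacking proteasome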
Target sequence (Q9Y5K5 whole entry, looked up): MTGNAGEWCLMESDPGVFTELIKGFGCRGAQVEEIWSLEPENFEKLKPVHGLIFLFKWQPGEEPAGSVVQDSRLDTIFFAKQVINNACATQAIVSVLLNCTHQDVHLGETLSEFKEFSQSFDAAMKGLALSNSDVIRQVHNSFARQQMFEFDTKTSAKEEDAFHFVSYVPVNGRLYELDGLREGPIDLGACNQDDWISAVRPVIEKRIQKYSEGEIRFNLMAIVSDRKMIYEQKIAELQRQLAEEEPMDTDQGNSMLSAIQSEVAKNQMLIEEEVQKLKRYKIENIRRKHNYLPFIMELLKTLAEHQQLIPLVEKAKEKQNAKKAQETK
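Schedule: 30 min plus 25 min, room temperature / Material: human UCH37 within purified proteasomes / Technique: AMC fluorescence intensity at 355/460 nm / Buffer or medium: pH 7.4 Tris-HCl (50 mM) with ovalbumin, ATP-MgCl2, DTT / Controls: wells without proteasome as full block, compound-free enzyme plus substrate as uninhibited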
UPR CHOP act – activators of apoptotic CHOP UPR arm, primary screen, cell-based, CHO-CHOP luciferase reporter, luminescence, uHTS | activation, % at 10 µM | UPR activation; percent of tunicamycin response over DMSO baseline | AID 449763, 2010 | hit rate 0.34% among 330,000;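 active means at 10 µM dose, activation of 40% or more, normalized to positive control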;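 further: 100% = tunicamycin at 10 µg/mL and 0% = DMSO alone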
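Assay system: CHO cells with stable CHOP pathway luciferase reporter; Buffer or medium: F12 plus 10% serum; Times: 16-18 h cell attachment, then 6 h compound exposure, 37 °C; Signal: luciferase luminescence; Read-out basis: percent activation relative to tunicamycin control; Control set: tunicamycin high control, DMSO low control.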
UPR XBP1 act – activators of adaptive XBP1 UPR arm, primary screen, cell-based, CHO-XBP1 luciferase reporter, luminescence, uHTS | IRE1-XBP1 UPR activation; percent of tunicamycin response, DMSO as zero | hit rate 0.33% among 330,000 | activation, % at 20 µM | AID 463104, 2010;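 active means versus positive control, 20 µM dose yields 30% or more activation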;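 further: 100% = tunicamycin at 10 µg/mL and 0% = DMSO only wells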
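Material: CHO cell line with stable XBP1 luciferase reporter; schedule: 16-18 h cell attachment at 37 °C, then 6 h compound exposure; signal: glow luminescence from Steady-Glo reagent; medium: serum-containing F12 medium, 10% FBS; benchmarks: tunicamycin 10 µg/mL and vehicle-only wells; read-out: percent activation relative to tunicamycin reference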
Fh CTSL1 inh – Fasciola hepatica cathepsin L1 inhibitors, primary screen, counter-screen for PFM18AAP inhibitor project, biochemical, QFRET, fluorogenic peptide substrate; hit rate 0.49% among 300,000; inhibition, % at 5.96 µM; recombinant F. hepatica cathepsin L1, Z-Leu-Arg-MCA fluorescence;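 active means inhibition above the mean of all tested compounds plus 3 SD, set per screening campaign, cut at about 17% in these data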;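 further: 0% = plate median of test compound wells and 100% = 1 µM Z-Phe-Ala-diazomethylketone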
CHOP inhibitor – inhibitors of CHOP promoter induction, primary screen, cell-based, unfolded protein response, luciferase reporter. CHO-K1 CHOP-promoter luciferase, tunicamycin-induced, 15-18 h. inhibition, % at 10 µM. AID 2732, 2010. hit rate 3.8% among 220,000;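 active means compounds that reduced the stress-induced luciferase reporter signal by more than about 70% of percent inhibition, limit read from the data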;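 further: 0% = tunicamycin plus vehicle and 100% = wells without tunicamycin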
Active calls of the source: *; i = inactive; nt = no result given. This excerpt belongs to a sample that is enriched for hits.

SMILES	UCH37 DUB inh	UPR CHOP act	UPR XBP1 act	Fh CTSL1 inh	CHOP inhibitor
CCCCCC1CCC(c2n[nH]c(=S)n2C)CC1 (stereo not drawn)	4	-1	1	-2	95*
O=C(CCc1nc(-c2ccccc2)no1)Nc1cc(C(F)(F)F)ccc1Cl	6	7	-1	3	93*
Cc1ccc([N+](=O)[O-])cc1S(=O)(=O)Nc1cccc(S(=O)(=O)Nc2ccccc2C(=O)O)c1	5	2	-1	nt	nt
CCc1cc2c(=O)c(-c3cnn(-c4ccccc4)c3)c(C)oc2cc1OCC(=O)Nc1ccc(F)c(F)c1	0	12	-1	-2	86*
CCOC(=O)C1=C(C)N(C)C(C)=C(C(=O)OCC)C1c1ccc(Cl)cc1	-1	1	3	3	80*
O=c1cc(N2CCN(c3ccccc3)CC2)[nH]c(=O)n1C1CCCCC1	-2	-1	5	5	78*
CCCCN(CCCC)CP(=O)(c1ccccc1)c1ccccc1	3	-4	-6	2	73*
S=C(c1ccc(-c2ccccc2Cl)o1)N1CCOCC1	6	4	3	0	71*
Cc1ccc(CN2CCN(N=Cc3cccs3)CC2)cc1	6	nt	nt	nt	nt
CCCCCc1ccc(-c2ccc(/C=C/C(=O)O)cc2)nc1	-12	2	2	7	31
O=C1Nc2ccccc2C1=Nc1cccc([N+](=O)[O-])c1	6	0	1	-2	nt
CC(NC(=O)N(Cc1ccccc1)Cc1ccc2c(c1)OCO2)(C(F)(F)F)C(F)(F)F	2	-2	1	-1	59
COc1cc(C=NN=Cc2c[nH]c(=O)c(C#N)c2Nc2ccccc2)ccc1O	4	nt	nt	nt	nt
COc1ccc(/C=N/NC(=O)c2csc(-n3nc(C)cc3C(F)(F)F)n2)cc1	nt	-3	1	-3	79*
CC(CC(=O)Nc1ccc2c(c1)OCO2)=NNC(=O)c1ccccc1N	-151	nt	nt	nt	nt
COC(=O)c1ccc2c(=O)n(CCCCCC(=O)O)c(=S)[nH]c2c1	-3	-3	-5	-1	73*
NS(=O)(=O)c1ccc(N2N=C(c3ccccc3)CC2c2cccc(Br)c2)cc1 (stereo not drawn)	i	3	3	nt	nt
CCCCCc1cc(=O)oc2c(C(CCN3CCCC(C)C3)c3ccc(OC)cc3)c(OC)cc(OC)c12 (stereo not drawn)	nt	7	19	1	71*
CCN(CC)c1ccc(C(=O)NNC(=O)CCl)cc1	nt	3	-3	58*	-7
Cc1ccccc1OCc1nnc(SCC(=O)Nc2ccc3nc(SCC(=O)NC(C)(C)C)sc3c2)n1C	0	-3	-8	-9	73*
O=C(NN=Cc1cn(Cc2ccccc2)c2ccccc12)c1ccncc1	8	nt	nt	nt	nt
Cc1sc2nc(CN(C(=O)NCc3ccccc3)C3CCCC3)[nH]c(=O)c2c1C	-1	-1	1	6	19
COc1ccccc1/C=C\C=Nn1c(-c2ccc(Cl)cc2)n[nH]c1=S	5	nt	nt	nt	nt
O=C(NN=C/C(Br)=C\c1ccccc1)c1ccco1	7	nt	nt	nt	nt
CCc1ccc2nc(N3C(=O)C(O)=C(C(=O)c4ccco4)C3c3cccs3)sc2c1 (stereo not drawn)	nt	3	6	0	80*
SMILES	UCH37 DUB inh	UPR CHOP act	UPR XBP1 act	Fh CTSL1 inh	CHOP inhibitor
O=C(Nc1nnc(-c2ccncc2)o1)C1CCCCC1	-6	1	-2	-3	2
COc1ccc(OCCn2nnc(-c3ccc(Cl)cc3)n2)cc1	1	1	-3	-3	54
Nc1ccc(Oc2cccc(Oc3ccc(N)cc3)c2)cc1	nt	-8	-4	2	88*
COc1cccc(-c2c(C(=O)NN=C(C)COc3ccccc3)nnn2-c2nonc2N)c1	0	nt	nt	nt	nt
CC(C)(C)Nc1nc(SCc2ccccc2)nc(N2CCOCC2)n1	4	-3	1	19*	74*
CC(=O)c1cccc(N2Cc3ccccc3C2=NC(=O)CCl)c1	3	4	-2	77*	-6
CCCCOc1ccc(CNC(=S)N/N=C/c2ccc(OC)c(OC)c2)cc1	nt	2	-1	7	88*
O=C(NN=Cc1c[nH]c2ccc(Br)cc12)C1CC1	7	nt	nt	nt	nt
N=c1c2c(-c3ccccc3)c(-c3ccccc3)n(Cc3ccco3)c2ncn1Cc1ccccc1	-1	35	28	3	85*
CC(/C=C1\N=C(SCc2ccccc2Cl)SC1=O)=C\c1ccccc1	7	1	2	3	76*
C=CCn1c(C)cc(C2=NNC(=Nc3ccc(C)cc3)SC2)c1C	29*	3	-1	4	7
S=c1[nH]nc(-c2cccs2)n1/N=C/c1cn(-c2ccccc2)nc1-c1cccs1	nt	10	6	5	79*
Clc1ccc(Nc2nc(NCCN3CCOCC3)nc(N3CCOCC3)n2)cc1	2	5	-6	18*	15
CC(CCc1ccccc1)NC(=O)c1ccc(C(=O)NC(C)CCc2ccccc2)cc1 (stereo not drawn)	-1	3	-3	-3	82*
Cc1cc(C)c(S(=O)(=O)/N=C2\C=C(Nc3ccc(C(=O)O)cc3)C(=O)c3ccccc32)c(C)c1	nt	36	-10	25*	nt
O=[N+]([O-])c1cc(CN2CCN(c3ccccc3)CC2)c(O)c2ncccc12	11	10	14	1	77*
CCOC(=O)Cn1c(C(=O)OCC)cc2sccc21	2	1	-1	-1	43
CON=C(CS(=O)(=O)Cc1ccc(OC)cc1)c1ccc(Cl)cc1	3	nt	nt	nt	nt
CCCCC1=CC2=C(c3ccco3)C(=O)C(C)(OC(=O)c3ccc(OC)cc3)C(=O)C2=CN1CCc1ccccn1 (stereo not drawn)	2	4	-3	4	-146
COc1ccc(-c2ccnc(-c3ccc(OCCCF)cc3)n2)cc1	2	-1	1	-2	71*
O=C(/C=C/c1c[nH]c2ccccc12)c1ccccc1	-8	2	4	-2	47
CN(C(=O)c1cc2nc(-c3ccco3)cc(C(F)(F)F)n2n1)C1CCCCC1	-79	-1	3	5	93*
CC(CC1CC(C)(C)OC1=O)=NNC(N)=S (stereo not drawn)	3	nt	nt	nt	nt
CC(C)(C)OC(=O)CNC(=O)c1[nH]cnc1C(=O)NCC(=O)OCc1ccccc1	31*	5	3	0	nt
Cc1cccc(CCNC(=O)c2cc(=O)[nH]c3ccc(Br)cc23)c1	6	-2	-1	2	73*
Cc1nc([N+](=O)[O-])cn1CC(=O)c1ccc(Cl)cc1	4	4	-5	5	nt
Cc1nn(S(=O)(=O)c2ccc(Cl)cc2)c(C)c1Sc1ccc([N+](=O)[O-])cc1	3	nt	nt	-5	85*
Cc1cc(N2CCN(c3ccc(F)cc3)CC2)nc2cc(O)ccc12	-34	0	3	-2	82*
CCNC(=S)NN=Cc1ccco1	5	nt	nt	nt	nt

Bioassay records: PubChem BioAssay, several laboratories
